Results pooled from the literature.
Protocols differ between the studies behind these lines.
Target: LIM domain kinase 2 (LIMK2, Homo sapiens, UniProt P53671)

SMILES	test	setting	remaining binding [%]
Nc1ncc2c(n1)-c1c([nH]c3ccc(C#CC4CC4)cc13)CCCC2	binding, competition with immobilised ligand	1 µM	91
CC1CCCN1c1nccc(-c2cnn3ncccc23)n1 (stereo not shown)	binding	1 µM	96
CNCc1ccccc1-c1csc([C@@H](C)Nc2nc(C)nc3cc(OC)c(OC)cc23)c1	cell-free assay, competition with immobilised ligand	1 µM	96
Cc1cnc(Nc2ccc(C(=O)N3CCC(N4CCCC4)CC3)cc2)nc1-c1cc2ccccc2s1	binding, competition with immobilised ligand	1 µM	30
N[C@H]1CCN(c2nccc(-c3cnn4ncccc34)n2)C1	binding	1 µM	100
COc1cc(-c2cn(C3CCc4c(F)cccc4N(CC(F)(F)F)C3=O)nn2)ccc1-n1cnc(C)c1 (stereo not shown)	cell-free assay, competition with immobilised ligand	1 µM	100
C[C@@H](c1ccc(-n2cnc3c(N)ncnc32)cc1)N1CCc2nn(C)c(Cc3ccccc3)c2C1=O	binding, competition with immobilised ligand	0.1 µM	25
CNC(=O)c1ccc(Nc2ncc(C(F)(F)F)c(NCc3nccnc3N(C)S(C)(=O)=O)n2)cc1	cell-free assay, competition with immobilised ligand	0.1 µM	87
CN(C)c1nccc(-c2cnc3ncccn23)n1	binding	1 µM	91
CN(C)C(=O)Cn1cc(-c2nc(C3(c4ccc(-c5cnc(N)nc5)cc4)CC3)no2)cn1	cell-free assay, competition with immobilised ligand	1 µM	85
CN(C)c1nccc(-c2cnn3ncccc23)n1	binding	1 µM	97
CCN1CCN(Cc2ccc(C(=O)Nc3ccc(C)c(Oc4ccc5c(c4)CC(=O)N5)c3)cc2C(F)(F)F)CC1	binding, competition with immobilised ligand	1 µM	100
O=C1NC(c2ccccn2)Sc2ccccc21 (stereo not shown)	cell-free assay, competition with immobilised ligand	1 µM	92
COc1ccnn2ncc(-c3ccnc(N(C)C)n3)c12	binding	1 µM	82
CCC(=O)N[C@H]1CC[C@@H](C(=O)N(C)c2ccc(-c3nc4ccccc4o3)cc2)C1	cell-free assay, competition with immobilised ligand	1 µM	100
Cc1cnn2ncc(-c3ccnc(N(C)C)n3)c2c1	binding	1 µM	94
O=C(Nc1c[nH]nc1C(=O)NC1CCNCC1)c1cc(F)cc(F)c1	binding, competition with immobilised ligand	1 µM	97
COc1cnc(Nc2cccc(S(N)(=O)=O)c2)nc1N1CCN(c2ccccc2)CC1	binding, competition with immobilised ligand	1 µM	96
O=C(NCCCN1CCOCC1)c1ccc(Nc2nccc(-c3cc4ccccc4s3)n2)cc1	binding, competition with immobilised ligand	1 µM	59
COc1ncc2cc3ccccc3nc2c1C#N	cell-free assay, competition with immobilised ligand	5 µM	91
C[C@H]1CCN(c2nccc(-c3cnn4ncccc34)n2)C1	binding	1 µM	75
O=C(NCCCN1CCOCC1)c1ccc(Nc2ncc(Cl)c(-c3ccc(Cl)s3)n2)cc1	binding, competition with immobilised ligand	1 µM	83
